Consider one compound from ChEMBL document CHEMBL4715912, “Discovery of a novel series of indolinylpyrimidine-based GPR119 agonists: Elimination of ether-a-go-go-related gene liability using a hydrogen bond acceptor-focused approach” (Bioorg Med Chem, 2021).

Usually pEC50 stands for the negative decadic logarithm of the EC50, by convention in mol/L. By MRT is commonly meant the average time that molecules of a dose stay in the body.

pEC50: −log10 of the molar value.

One series deals with Rattus norvegicus. Kind of series: Antidiabetic activity in po dosed N-STZ 1.5 rat assessed as reduction in GHB level for 4 weeks. The class given is functional, organism-based. The conditions noted are these: dose 1-3 mg/kg. Summed up:
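Male N-STZ-1.5 rats kept under time-restricted feeding, treated for 4 weeks; GHb measured before and after treatment and expressed also as percentage change.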

The target in series [1] is T1, Glucose-dependent insulinotropic receptor (Rattus norvegicus, UniProt Q7TQN8).
T1 sequence (Q7TQN8 whole entry): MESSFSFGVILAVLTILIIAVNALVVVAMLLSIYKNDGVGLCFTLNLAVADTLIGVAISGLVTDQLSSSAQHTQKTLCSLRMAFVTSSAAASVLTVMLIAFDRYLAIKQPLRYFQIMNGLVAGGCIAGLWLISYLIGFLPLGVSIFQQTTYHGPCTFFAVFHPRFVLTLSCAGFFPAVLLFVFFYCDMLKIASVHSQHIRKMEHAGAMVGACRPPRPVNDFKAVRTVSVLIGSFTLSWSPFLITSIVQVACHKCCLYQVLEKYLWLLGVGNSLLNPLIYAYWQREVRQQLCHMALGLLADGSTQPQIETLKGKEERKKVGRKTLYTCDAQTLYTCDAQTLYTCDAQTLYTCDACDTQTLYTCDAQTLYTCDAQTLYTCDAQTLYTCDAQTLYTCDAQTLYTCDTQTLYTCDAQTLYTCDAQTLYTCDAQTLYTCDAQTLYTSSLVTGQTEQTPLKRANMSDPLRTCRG
Kind of series: Agonist activity at rat GPR119 expressed in CHO cells co-expressing cyclic AMP response element incubated for 2 hrs by steady-glo luciferase assay. In kind it is cell-based. The method, boiled down: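 Rat GPR119-expressing cells, cAMP-induced luciferase read with Steady-Glo after 2 h compound exposure in MEM α/HEPES/BSA buffer. Activity scaled between vehicle and a 10 µM reference agonist; EC50 mean of n = 2.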

Series [2] is described as follows: MRT in rat at 1 mg/kg, po by LC/MS/MS analysis. In kind it is ADME, organism-based. The conditions noted are these: in vivo. The method, boiled down:
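Cassette dosing, given by mouth at 1 mg/kg in 0.5% methylcellulose aqueous solution, with intravenous arm at 0.1 mg/kg, to non-fasted animals. Blood collected after dosing, plasma deproteinized and centrifuged, compound measured by LC/MS/MS.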

For series [3], the target named is T2, glucose-dependent insulinotropic receptor (Mesocricetus auratus, UniProt A0A1U8CD06).
T2 sequence (A0A1U8CD06 whole entry): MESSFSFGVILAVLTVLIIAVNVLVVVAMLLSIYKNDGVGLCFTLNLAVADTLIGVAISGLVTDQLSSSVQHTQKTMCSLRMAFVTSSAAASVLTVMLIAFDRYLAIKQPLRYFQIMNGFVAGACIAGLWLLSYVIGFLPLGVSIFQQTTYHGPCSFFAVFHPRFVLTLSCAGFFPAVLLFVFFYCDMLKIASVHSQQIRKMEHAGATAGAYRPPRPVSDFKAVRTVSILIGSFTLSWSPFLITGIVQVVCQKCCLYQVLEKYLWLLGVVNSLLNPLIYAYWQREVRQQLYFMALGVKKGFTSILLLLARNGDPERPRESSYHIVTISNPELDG
Kind of series: Agonist activity at GPR119 in glucose-induced golden hamster HIT-T15 cells assessed as increase in insulin secretion after 2 hrs by A1phaLISA. The class given is cell-based. The method, boiled down:
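HIT-T15 hamster β-cells seeded 5×10^4 cells/well, next day pre-incubated 2 h in KRBH buffer (0.2% BSA). Then exposed to compounds in KRBH with 0.2% fatty acid free BSA and 10 mmol/L glucose for 2 h at 37 °C; secreted insulin in supernatant quantified by AlphaLISA. EC50 reported from n = 2.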

Series [4] in a line: Intrinsic clearance in human liver microsomes at 1 uM measured after 15 to 30 mins in presence of NADPH generating system by LC/MS/MS analysis. In kind it is ADME, Microsome. The conditions noted are these: time 15-30 min, read-out: CLH. The method, boiled down: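 Human or rat liver microsomes at 0.2 mg/mL protein in 50 mM potassium phosphate pH 7.4 with 1 µM compound; reaction started with NADPH-generating system (5 mM MgCl2, 5 mM glucose-6-phosphate, 0.5 mM β-NADP+, 1.5 units/mL G6PDH). Stopped with acetonitrile at 15 and 30 min, parent by LC/MS/MS; rate from concentration–time slope, expressed as µL/min/mg.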
For orientation: Microsomes from liver hold many membrane-bound enzymes, among them those of drug oxidation.

For `CC(C)c1noc(N2CCC(Oc3cc(N4CCc5cc(N6CCC[C@H](O)C6=O)ccc54)ncn3)CC2)n1`, the Activity result in the series on Rattus norvegicus is “Dose-dependent effect”. In addition, the pEC50 was 6.92 in series [1] and 7.60 in series [3]. The mean residence time (MRT) in series [2] was found to be 3.8 h. In addition, in series [4], the microsomal CLint at 1 µM came to 9 µL/min/mg.
